Data published in ChEMBL document CHEMBL3120057, “Bioactive limonoids from the leaves of Azaridachta indica (Neem)” (J Nat Prod, 2014).
Activity calls are given as the source filed them. No cut-off for these calls is given here.

How the values were obtained:
PC-3 [1] = assay: Cytotoxicity against human PC3 cells assessed as growth inhibition at 100 uM after 48 hrs by trypan blue exclusion assay; format: functional, cell-based
Summary of the method: (§1)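 Cells cultured in DMEM with 10% FBS, streptomycin and penicillin at 37 °C under 5% CO2, and plated at 1.2 × 10^5/mL one day before treatment. Single 100 μM exposure for 48 h from DMSO stock diluted in medium. Viability read by MTT at 550 nm, blank-subtracted, as % of DMSO-vehicle control. Random checks by trypan blue exclusion count.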

HeLa [2] = assay: Cytotoxicity against human HeLa cells assessed as growth inhibition at 100 uM after 48 hrs by trypan blue exclusion assay; format: functional, cell-based; summary of the method: as §1
[3] = target: Heat shock protein HSP 90-alpha (Homo sapiens, UniProt P07900); assay: Binding affinity to recombinant HSP90-alpha (unknown origin) by surface plasmon resonance analysis
PC-3 [4] = assay: Cytotoxicity against human PC3 cells after 48 hrs; format: functional, cell-based; details: PC-3, 48 h
Summary of the method: (§2)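 MTT viability. ATCC cells in DMEM with 10% FBS and penicillin/streptomycin at 37 °C under 5% CO2, plated at 1.2 × 10^5/mL the day before dosing. Exposed 48 h to 20−100 μM (DMSO stocks diluted in medium). Formazan dissolved in DMSO and read at 550 nm. Viability expressed as % of vehicle control, blank-subtracted. Checked by trypan blue count. PEITC as positive control. Mean ± SD, at least three experiments in duplicate.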

HeLa [5] = assay: Cytotoxicity against human HeLa cells after 48 hrs; format: functional, cell-based; summary of the method: as §2

| Compound | growth inhibition (GI) (PC-3 [1]) | growth inhibition (GI) (HeLa [2]) | Activity [3] | Kd [3] [nM] | IC50 (PC-3 [4]) [µM] | IC50 (HeLa [5]) [µM] |
| --- | --- | --- | --- | --- | --- | --- |
| CC(=O)O[C@@H]1[C@H](O)[C@H]2C(C)(C)C(=O)CC[C@]2(C)[C@H]2CC[C@]3(C)C(=CC[C@H]3[C@H]3COC(=O)C3)[C@]12C | inactive | inactive | – | – | – | – |
| CC(=O)O[C@@H]1[C@H](O)[C@H]2C(C)(C)C(=O)C=C[C@]2(C)[C@H]2CC[C@]3(C)C(=CC[C@H]3C3=COC(=O)C3O)[C@]12C (relative stereo) | inactive | inactive | – | – | – | – |
| CC(=O)O[C@@H]1[C@H](O)[C@H]2C(C)(C)C(=O)CC[C@]2(C)[C@H]2CC[C@]3(C)C(=CC[C@H]3[C@@H]3CC(=O)OC3=O)[C@]12C (relative stereo) | inactive | inactive | – | – | – | – |
| COC(=O)[C@H]1OC[C@]23[C@@H]1[C@](C)([C@]14O[C@@]1(C)[C@H]1C[C@@H]4O[C@@H]4OC=C[C@@]41O)[C@H](O)[C@@H]1OC[C@](C(=O)OC)([C@H](O)C[C@@H]2O)[C@H]13 | inactive | inactive | – | – | – | – |
| C/C=C(\C)C(=O)O[C@H]1C[C@@H](O)[C@@]2(C(=O)OC)CO[C@H]3[C@@H](O)[C@@](C)([C@]45O[C@@]4(C)[C@H]4C[C@@H]5O[C@@H]5OC=C[C@@]54O)[C@@H]4[C@@H](C(=O)OC)OC[C@@]14[C@@H]32 | inactive | inactive | – | – | – | – |
| COC(=O)C[C@H]1[C@]2(C)C3=C(C)[C@H](C4=CC(=O)OC4O)C[C@@H]3O[C@@H]2[C@H](O)[C@@H]2[C@]1(C)C(=O)C=C[C@@]2(C)O (stereo partly drawn) | inactive | inactive | inactive | – | – | – |
| COc1cc(/C=C/C(=O)OC[C@H]2O[C@@H](OC(C)(C)C(=O)O)[C@H](O)[C@@H](O)[C@@H]2O)cc(OC)c1O | inactive | inactive | – | – | – | – |
| CC(=O)O[C@H]1C[C@@H](OC(C)=O)[C@@]2(C)CO[C@@H]3[C@@H](O)[C@@]4(C)C5=CC[C@@H](c6ccoc6)[C@]5(C)CC[C@@H]4[C@]1(C)[C@@H]32 | Active | Active | – | 49 | 80 | 74 |
| COC(=O)C[C@H]1[C@]2(C)C3=C(C)[C@H](C4=COC(=O)C4O)C[C@@H]3O[C@@H]2[C@H](O)[C@@H]2[C@]1(C)C(=O)C=C[C@@]2(C)O (stereo partly drawn) | inactive | inactive | inactive | – | – | – |
| CC(=O)O[C@@H]1[C@H](O)[C@H]2C(C)(C)C(=O)CC[C@]2(C)[C@H]2CC[C@]3(C)C(=CC[C@H]3C3=COC(=O)C3O)[C@]12C (stereo partly drawn) | inactive | inactive | – | – | – | – |
| CC(=O)O[C@@H]1[C@H](O)[C@H]2C(C)(C)C(=O)CC[C@]2(C)[C@H]2CC[C@]3(C)C(=CC[C@H]3c3ccoc3)[C@]12C | Active | Active | – | – | 90 | 74 |
| CC(=O)O[C@@H]1[C@H](O)[C@H]2C(C)(C)C(=O)C=C[C@]2(C)[C@H]2CC[C@]3(C)C(=CC[C@H]3[C@@H]3CC(=O)OC3=O)[C@]12C (relative stereo) | Active | Active | – | – | > 100 | 95 |
| CC(=O)O[C@@H]1[C@H](O)[C@H]2C(C)(C)C(=O)C=C[C@]2(C)[C@H]2CC[C@]3(C)C(=CC[C@H]3c3ccoc3)[C@]12C [NIMONOL] | Active | Active | – | – | 95 | 77 |
| C/C=C(\C)C(=O)O[C@H]1C[C@@H](O)[C@@]2(C)CO[C@H]3[C@H]4O[C@@H]5C[C@@H](c6ccoc6)C(C)=C5[C@@]4(C)[C@H](CC(=O)OC)[C@]1(C)[C@@H]32 [DESACETYL SALANNIN] | inactive | inactive | – | 33 | – | – |
| CC(=O)O[C@@H]1C[C@H](OC(=O)C=C(C)C)[C@@]2(C)[C@H]3[C@@H](OC[C@]13C)[C@@H](O)[C@@]1(C)C3=CC[C@@H]([C@@H]4COC(=O)C4)[C@]3(C)CC[C@@H]12 | inactive | inactive | inactive | – | – | – |
